Source: article PMC6726529 (Clinical cancer research : an official journal of the …, 2019)

Experiments:
lymphoma cell lines = experiment: Synergy in cell viability assay by excess over bliss; format: cell-based; conditions: for synergy in combination with romidepsin: EZH2 inhibitor combined with romidepsin (Supplementary Fig S3)
[1] = mouse, in vivo; for median Cmax: ip
H3K27 = H3K27 acetylation/methylation in HEK 293T cells; format: cell-based; conditions: single agent exposure
Procedure, shortened: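 HEK293 cells were transfected in OPTI-MEM with a human HDAC2 shRNA or scramble plasmid using Lipofectamine 3000. They were puromycin-selected and monitored for GFP by flow cytometry and fluorescence microscopy until a stable line formed. The stable HDAC2-knockdown or scramble cells were then exposed to an EZH2 inhibitor test compound, and H3K27 methylation status was assessed.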

[2] = prior work, combination therapy alisertib + romidepsin; cited from earlier work
SU-DHL-10 = experiment: Cell viability assay, single agent IC50; format: cell-based; conditions: Homo sapiens, SU-DHL10, 72 h, read-out: in vitro IC50 of romidepsin in SU-DHL-10
B-cell lymphomas = conditions: phase I clinical trial; cited from earlier work

Row | SMILES | synergy in combination with romidepsin (lymphoma cell lines) | Cmax translated to molar concentration [1] | median Cmax [1] | other results
1 | Nc1ccc(-c2cccs2)cc1NC(=O)c1ccc2nc(N3CCNCC3)ccc2c1 [ACY957] |  |  |  | synergy in combination with GSK126 (EOB) (lymphoma cell lines; ACY957 combined with GSK126, 4 GC-DLBCL cell lines): synergistic
2 | COc1cc(C)[nH]c(=O)c1CNC(=O)c1c(C)n([C@H](C)C2CCN(CC(F)(F)F)CC2)c2ccccc12 [CPI-1205] | demonstrated synergy |  |  | 
3 | CCN(c1cc(C#CCN2CCOCC2)cc(C(=O)NCc2c(C)cc(C)[nH]c2=O)c1C)[C@H]1CC[C@H](N(C)CCOC)CC1 [EPZ011989] | demonstrated synergy |  |  | 
4 | CC[C@H](C)n1cc(C)c2c(C(=O)NCc3c(C)cc(C)[nH]c3=O)cc(-c3ccc(N4CCNCC4)nc3)cc21 [GSK126] |  | 3150 nM | 1657.5 ± 413.6 ng/mL | serum AUC0-last [1]: 2828.57 ng·h/mL; status of acetylation or methylation of H3K27 (H3K27): did not significantly change
5 | C/C=C1\NC(=O)[C@H]2CSSCC/C=C/[C@H](CC(=O)N[C@H](C(C)C)C(=O)N2)OC(=O)[C@H](C(C)C)NC1=O [romidepsin] |  | 180 nM | 98.24 ± 62.50 ng/mL | intratumor levels after combination of alisertib and romidepsin [2]: below the level of detection; IC50 (SU-DHL-10): 2.59 nM
6 | CCN(c1cc(-c2ccc(CN3CCOCC3)cc2)cc(C(=O)NCc2c(C)cc(C)[nH]c2=O)c1C)C1CCOCC1 [tazemetostat] |  |  |  | overall response rate (B-cell lymphomas): 38%
